The values that follow come from ChEMBL document CHEMBL1148788 (J Med Chem, 2007).

The nature of assay [1]: Displacement of [3H]methyllycaconitine from chimeric alpha-7nAChR K145R mutant /5HT3A receptor in tsA201 cells. The format is cell-based, Homo sapiens. The gist of the method:
(§1)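 tsA-201 cells transiently transfected with 4 µg WT or mutant α7/5-HT3A chimera and assayed 2 days later. Membranes washed twice at 50000g in 50 mM Tris-HCl pH 7.2. Incubated with 0.5 nM [3H]MLA and compound for 2.5 h at room temperature with shaking; nonspecific binding with 5 mM (S)-nicotine. PEI-soaked GF/C filtration, scintillation counting. Ki derived; duplicate, 3–7 experiments.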
On the technique in general: Loss of bound radioactivity is the signal in a displacement assay; it reports binding, not function.

In assay [2] the target is T1, Neuronal acetylcholine receptor subunit alpha-7 (Homo sapiens, UniProt P36544). Nature of the assay: Displacement of [3H]methyllycaconitine from alpha7 nAChR in tsA201 cells co-expressed with Ric3. Format: cell-based.
T1 sequence (P36544 whole entry): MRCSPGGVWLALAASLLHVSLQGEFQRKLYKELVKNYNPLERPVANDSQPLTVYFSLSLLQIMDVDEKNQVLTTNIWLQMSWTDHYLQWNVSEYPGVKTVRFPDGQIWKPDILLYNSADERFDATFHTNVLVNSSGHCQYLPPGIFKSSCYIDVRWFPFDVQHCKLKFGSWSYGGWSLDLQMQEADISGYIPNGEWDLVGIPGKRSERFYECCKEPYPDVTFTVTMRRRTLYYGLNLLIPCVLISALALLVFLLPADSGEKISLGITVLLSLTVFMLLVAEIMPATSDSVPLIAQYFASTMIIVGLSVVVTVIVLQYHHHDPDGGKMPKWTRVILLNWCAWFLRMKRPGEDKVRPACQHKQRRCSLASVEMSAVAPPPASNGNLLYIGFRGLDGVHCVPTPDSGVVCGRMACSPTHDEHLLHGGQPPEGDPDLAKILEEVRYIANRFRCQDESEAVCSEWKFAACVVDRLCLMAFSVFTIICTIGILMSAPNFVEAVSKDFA
For assay [3], the target named is T1, Neuronal acetylcholine receptor subunit alpha-7. As to the kind of experiment: Antagonist activity at human alpha-7 nAChR in tsA201 cells coexpressed with Ric3 by FMP assay. Format: functional, cell-based.
Assay [4] concerns the target T2, Glycine receptor subunit alpha-1 (Homo sapiens, UniProt P23415).
T2 sequence (P23415 whole entry): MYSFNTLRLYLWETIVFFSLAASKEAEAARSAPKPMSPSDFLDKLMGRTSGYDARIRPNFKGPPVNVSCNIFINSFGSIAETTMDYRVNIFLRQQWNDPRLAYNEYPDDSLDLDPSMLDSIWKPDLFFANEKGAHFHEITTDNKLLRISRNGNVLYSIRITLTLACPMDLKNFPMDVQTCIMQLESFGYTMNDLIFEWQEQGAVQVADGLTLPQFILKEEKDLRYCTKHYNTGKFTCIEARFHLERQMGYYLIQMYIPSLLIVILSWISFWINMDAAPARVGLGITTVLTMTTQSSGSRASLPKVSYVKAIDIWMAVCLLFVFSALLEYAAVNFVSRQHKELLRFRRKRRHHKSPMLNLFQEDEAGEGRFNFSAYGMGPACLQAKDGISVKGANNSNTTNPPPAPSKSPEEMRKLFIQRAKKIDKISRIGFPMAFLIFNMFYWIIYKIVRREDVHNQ
As to the kind of experiment: Antagonist activity at human glycine alpha-1 receptor in HEK293 cells by FMP assay. The format is functional, cell-based.

Assay [5] is described as follows: Displacement of [3H]methyllycaconitine from chimeric alpha-7nAChR Y195F mutant/5HT3A receptor in tsA201 cells. Format: cell-based, Homo sapiens. The gist of the method: as §1

For orientation: pKi means the Ki on a negative log10 scale, so that one unit is a factor of ten. The low end stands for a large Ki, the high end for a small Ki. As usually defined, the pIC50 is the negative decadic logarithm of the IC50, by convention in mol/L. Consider `O=[N+]([O-])c1ccc(C[N+]23CC[C@@H]4[C@@H]5[C@@H]6[C@@H](OCC=C(C2)[C@@H]6C[C@@H]43)N2c3ccccc3[C@@]34CC[N+]6(Cc7ccc([N+](=O)[O-])cc7)CC7=CCO[C@H]([C@@H]([C@H]23)[C@H]7C[C@@H]46)N5c2ccccc2)cc1.[Br-].[Br-]` (stereo not given in full), for which the Ki in assay [1] is 58 nM; in assay [2] (read-out: Ki), 29 nM; in assay [2] (read-out: pKi (converted)) it was 31.6 nM; in assay [5], 50 nM. Further, the pKi was found to be 7.24 in assay [1] and 7.3 in assay [5]. The IC50 in assay [3] (read-out: IC50) is 370 nM; in assay [3] (read-out: pIC50 (converted)), 372 nM; in assay [4], more than 100000 nM. In assay [4] (hek293), the pIC50 was less than 4.
